Reference: ChEMBL document CHEMBL2046349, “Synthesis of pacidamycin analogues via an Ugi-multicomponent reaction” (Bioorg Med Chem Lett, 2012)
Values after ≈ are worked out from the molar mass of the structure shown.

Legend:
Pseudomonas aeruginosa [1] = experiment: Antimicrobial activity against Pseudomonas aeruginosa ATCC 25619 incubated at 35 degC for 20 hrs by microdilution broth method; format: functional; settings: ATCC 25619, 20 h
How it was run: (§1)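 Broth microdilution per NCCLS in cation-adjusted Mueller-Hinton broth. Each compound serially diluted two-fold, and each […] inoculated at 5×10^4 CFU per 0.1 mL well. Plates incubated 35 °C for 20 h, then MIC scored.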

Pseudomonas aeruginosa [2] = experiment: Antimicrobial activity against Pseudomonas aeruginosa SR 27156 incubated at 35 degC for 20 hrs by microdilution broth method; format: functional; settings: SR 27156, 20 h; how it was run: as §1
Pseudomonas aeruginosa [3] = experiment: Antimicrobial activity against Pseudomonas aeruginosa YYI65 (deltamexB) incubated at 35 degC for 20 hrs by microdilution broth method; format: functional; settings: YYI65, 20 h; how it was run: as §1
Pseudomonas aeruginosa [4] = experiment: Antimicrobial activity against Pseudomonas aeruginosa PAO1 incubated at 35 degC for 20 hrs by microdilution broth method; format: functional; settings: PAO1, 20 h; how it was run: as §1
[5] = biological target: T1, Phospho-N-acetylmuramoyl-pentapeptide-transferase (Staphylococcus aureus, UniProt P0C1R8); experiment: Inhibition of Staphylococcus aureus MraY using UDP-MurNAc-dansylpentapeptide substrate assessed as formation of dansylated lipid I incubated for 3 to 4 hrs by fluorometric assay
T1 sequence (P0C1R8 whole entry): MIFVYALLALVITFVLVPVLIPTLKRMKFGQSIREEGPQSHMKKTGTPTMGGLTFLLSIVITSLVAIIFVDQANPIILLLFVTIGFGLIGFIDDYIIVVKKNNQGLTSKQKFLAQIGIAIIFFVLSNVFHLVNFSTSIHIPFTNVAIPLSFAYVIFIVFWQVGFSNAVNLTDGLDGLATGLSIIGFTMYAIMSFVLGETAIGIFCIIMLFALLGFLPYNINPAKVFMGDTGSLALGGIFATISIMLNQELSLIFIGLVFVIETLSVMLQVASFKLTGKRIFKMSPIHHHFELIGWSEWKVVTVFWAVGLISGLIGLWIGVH
How it was run: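 Purified S. aureus MraY with UDP-MurNAc-dansylpentapeptide as substrate. Dansylated lipid I formation followed as fluorescence enhancement at ex 355 nm / em 535 nm. IC50 reported.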

Work on `C[C@H](N)C(=O)N(C)[C@@H](C)[C@H](NC(=O)[C@H](C)NC(=O)N[C@@H](Cc1c[nH]c2ccccc12)C(=O)O)C(=O)N/C=C1\O[C@@H](n2ccc(=O)[nH]c2=O)[C@H](O)[C@@H]1O` yielded an MIC (Pseudomonas aeruginosa [1]) of 16 µg/mL (≈ 22 µM), an MIC (Pseudomonas aeruginosa [2]) of 16 µg/mL (≈ 22 µM) and an MIC (Pseudomonas aeruginosa [3]) of 8 µg/mL (≈ 11 µM). It also gave an MIC (Pseudomonas aeruginosa [4]) of 32 µg/mL (≈ 44 µM) and an IC50 [5] of 42 nM.
In the case of `C[C@H](N)C(=O)N(C)[C@@H](C)[C@@H](NC(=O)[C@H](C)NC(=O)N[C@@H](Cc1c[nH]c2ccccc12)C(=O)O)C(=O)N/C=C1\O[C@@H](n2ccc(=O)[nH]c2=O)[C@H](O)[C@@H]1O`, the MIC (Pseudomonas aeruginosa [1]) is reported as > 32 µg/mL, the MIC (Pseudomonas aeruginosa [2]) is reported as > 32 µg/mL and the MIC (Pseudomonas aeruginosa [3]) is reported as > 32 µg/mL. For the same molecule, the MIC (Pseudomonas aeruginosa [4]) was > 32 µg/mL and the IC50 [5] was 4000 nM.
For `C[C@H](NC(=O)N[C@@H](Cc1c[nH]c2ccccc12)C(=O)O)C(=O)N[C@H](C(=O)N/C=C1\O[C@@H](n2ccc(=O)[nH]c2=O)[C@H](O)[C@@H]1O)[C@H](C)N(C)C(=O)[C@H](Cc1cccc(O)c1)NC(=O)CN`, the MIC (Pseudomonas aeruginosa [1]) was 32 µg/mL (≈ 36.5 µM), the MIC (Pseudomonas aeruginosa [2]) was 16 µg/mL (≈ 18.2 µM) and the MIC (Pseudomonas aeruginosa [3]) was 16 µg/mL (≈ 18.2 µM). For the same molecule, the MIC (Pseudomonas aeruginosa [4]) was > 32 µg/mL and the IC50 [5] was 22 nM.
With `C[C@H](NC(=O)N[C@@H](Cc1c[nH]c2ccccc12)C(=O)O)C(=O)N[C@H](C(=O)N/C=C1\O[C@@H](n2ccc(=O)[nH]c2=O)[C@H](O)[C@@H]1O)[C@H](C)N(C)C(=O)[C@H](Cc1ccc(O)cc1)NC(=O)CN` the MIC (Pseudomonas aeruginosa [1]) was > 32 µg/mL, the MIC (Pseudomonas aeruginosa [2]) was > 32 µg/mL and the MIC (Pseudomonas aeruginosa [3]) was > 32 µg/mL. The MIC (Pseudomonas aeruginosa [4]) was > 32 µg/mL and the IC50 [5] was 4000 nM.
For `C[C@H](NC(=O)N[C@@H](Cc1c[nH]c2ccccc12)C(=O)O)C(=O)N[C@H](C(=O)N/C=C1\O[C@@H](n2ccc(=O)[nH]c2=O)[C@H](O)[C@@H]1O)[C@H](C)N(C)C(=O)CN`, the MIC (Pseudomonas aeruginosa [1]) was > 32 µg/mL, the MIC (Pseudomonas aeruginosa [2]) was > 32 µg/mL and the MIC (Pseudomonas aeruginosa [3]) was > 32 µg/mL. The MIC (Pseudomonas aeruginosa [4]) was > 32 µg/mL and the IC50 [5] was 65 nM.
`C[C@H](NC(=O)N[C@@H](Cc1c[nH]c2ccccc12)C(=O)O)C(=O)N[C@@H](C(=O)N/C=C1\O[C@@H](n2ccc(=O)[nH]c2=O)[C@H](O)[C@@H]1O)[C@H](C)N(C)C(=O)[C@H](Cc1cccc(O)c1)NC(=O)CN` was tested, and the MIC (Pseudomonas aeruginosa [1]) was > 32 µg/mL, the MIC (Pseudomonas aeruginosa [2]) was > 32 µg/mL and the MIC (Pseudomonas aeruginosa [3]) was > 32 µg/mL. For the same molecule, the MIC (Pseudomonas aeruginosa [4]) was > 32 µg/mL and the IC50 [5] was 650 nM.
For `C[C@H](NC(=O)N[C@@H](Cc1c[nH]c2ccccc12)C(=O)O)C(=O)N[C@@H](C(=O)N/C=C1\O[C@@H](n2ccc(=O)[nH]c2=O)[C@H](O)[C@@H]1O)[C@H](C)N(C)C(=O)[C@@H](Cc1cccc(O)c1)NC(=O)CN`, the MIC (Pseudomonas aeruginosa [1]) was > 32 µg/mL, the MIC (Pseudomonas aeruginosa [2]) was > 32 µg/mL and the MIC (Pseudomonas aeruginosa [3]) was > 32 µg/mL. The MIC (Pseudomonas aeruginosa [4]) was > 32 µg/mL and the IC50 [5] was 8900 nM.
`C[C@H](N)C(=O)N(C)[C@@H](C)[C@H](NC(=O)[C@H](C)NC(=O)N[C@@H](Cc1c[nH]c2ccccc12)C(=O)O)C(=O)N/C=C1/C[C@@H](O)[C@H](n2ccc(=O)[nH]c2=O)O1` [PACIDAMYCIN D] gave an MIC (Pseudomonas aeruginosa [1]) of 16 µg/mL (≈ 22.5 µM), an MIC (Pseudomonas aeruginosa [2]) of 16 µg/mL (≈ 22.5 µM) and an MIC (Pseudomonas aeruginosa [3]) of 16 µg/mL (≈ 22.5 µM). For the same molecule, the MIC (Pseudomonas aeruginosa [4]) was 64 µg/mL (≈ 89.9 µM) and the IC50 [5] was 22 nM.
